# Bioassay records from PubChem BioAssay.
# Hits are enriched below; roughly 9% of the tested compounds scored in any of these assays.
# M1 antagonist: M1 muscarinic receptor (rat) antagonism | CHO-M1 cells, Fluo-4 calcium, ACh EC80 antagonist mode; stronger effect = lower value | actives 3.4% (n = 64,000) | P08482 | B-score at 10 µM;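 active means calcium fluorescence response, raw or row-and-column corrected B-score, differing from the plate sample mean either way at a set confidence level, mostly lower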
# mHtt clearance: mutant huntingtin protein clearance; HeLa Exon1htt(103Q)mCFP, aggregate imaging; zero = plate's median compound well; inhibition, % at 1.5 µM; actives 0.42% (n = 47,000); AID 853;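 active means inhibition of aggregate fluorescence above about 70%, also judged a hit by eye on the cell image, limit read from the data, passing the limit was not always enough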;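 further: cells exposed to compound for three days before fixation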
# AP ELISA ortho: alternative pathway complement inhibition, orthogonal assay | inhibition, % at 5 µM | actives 0.08% (n = 62,000) | Human serum alternative complement pathway, LPS-coated ELISA, C3 deposition; tested in compound mixtures | AID 1235;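 active means inhibition above 30% in each of the two pooled mixtures holding the compound, so the lower value exceeds 30%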;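 further: 0% = serum in Mg-EGTA without compound and 100% = EDTA serum blank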
#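 Assay system: human serum alternative complement pathway, C3 deposition on LPS-coated wells; Dosing: 5 µM per compound in ten-compound mixtures; Detection: Anti-C3 ELISA, OD 450 nm; Buffer or medium: Mg2+-EGTA GVB++ buffer containing human serum at 1:15 dilution; Timing: 1 h at 37 °C; Replication: two different pools per compound.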
# M1 agonist: M1 muscarinic receptor agonism; CHO-M1 cells, Fluo-4 calcium fluorescence, agonist mode; stronger effect = higher value; B-score at 10 µM; actives 3% (n = 64,000); AID 626;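 active means fluorescence rise, raw or as B-score row- and column-corrected plate score, outside the 99.7% band of its plate's samples, either direction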
# D1 mod: allosteric modulators of human D1 dopamine receptor; HEK293 D1, CRE-luciferase, dopamine EC30 potentiation; actives deviate in either direction; actives 5.9% (n = 58,000); B-score at 10 µM; AID 641;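 active means luminescence count or its row- and column-corrected plate score outside the 99.7% band of the plate's sample wells, on either side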
# Target sequence (P21728 whole entry, looked up): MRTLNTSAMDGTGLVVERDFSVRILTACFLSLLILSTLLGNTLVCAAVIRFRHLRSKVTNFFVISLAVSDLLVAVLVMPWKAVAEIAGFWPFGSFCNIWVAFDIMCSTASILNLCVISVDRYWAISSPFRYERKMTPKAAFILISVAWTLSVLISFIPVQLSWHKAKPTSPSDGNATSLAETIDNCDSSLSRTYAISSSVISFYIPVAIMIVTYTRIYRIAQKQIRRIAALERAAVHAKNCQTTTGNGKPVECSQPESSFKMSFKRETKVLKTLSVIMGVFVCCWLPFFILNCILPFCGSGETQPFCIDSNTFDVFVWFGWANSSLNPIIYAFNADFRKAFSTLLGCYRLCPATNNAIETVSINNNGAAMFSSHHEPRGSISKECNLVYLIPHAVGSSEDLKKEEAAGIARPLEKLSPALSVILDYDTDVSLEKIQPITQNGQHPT
# D1 mod confirm: D1 receptor (human) allosteric modulation, confirmed | shares compounds with D1 mod | HEK293 D1 CRE-luciferase, dopamine EC30 potentiation; stronger effect = higher value | luminescence at 10 µM | actives 88% (n = 2,200);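 active means luminescence in either of two replicates above the same-plate mean plus 3 SD of the low-dose dopamine control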
# D1 no dopamine: activates D1 CRE-luciferase signal without dopamine present; shares compounds with D1 mod; HEK293 D1 CRE-luciferase, luminescence, no dopamine; stronger effect = higher value; luminescence at 10 µM; actives 0.8% (n = 1,900); AID 646; in the data active means luminescence above about 3900
# Isoprot counter: isoproterenol response counter-screen activity for D1 modulators | shares compounds with D1 mod | actives 63% (n = 2,200) | calls only at 10 µM | HEK293 D1 CRE-luciferase, isoproterenol EC30 counter-screen;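 active means luminescence in either replicate above plate mean of wells with a partly effective reference agonist dose plus 3 SD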;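 further: isoproterenol raises cAMP through native beta-adrenoceptor Gs so signal bypasses D1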
# Numbers without * were called inactive; i = inactive; . = no result given; + = active, no number.
SMILES,M1 antagonist,mHtt clearance,AP ELISA ortho,M1 agonist,D1 mod,D1 mod confirm,D1 no dopamine,Isoprot counter
Cn1cnc2c1c(=O)n(Cc1cccc(Br)c1)c(=O)n2C,0.11,.,6,0.42,11*,12308*,1656,+
CCN(CC)C(=O)CSc1nc2ccccc2c(=O)n1CCC(=O)NCc1ccc(F)cc1,-0.25,-83,-13,-0.25,-0.0014,.,.,.
CCOc1ccc(-n2c(SC(C)C)nc3c(c2=O)SCC3)cc1,0,.,7,-0.026,14*,19936*,1704,+
CC(=Nc1ccc2c(c1)nc(CO)n2C)C1=C(O)CC(C)(C)CC1=O,-0.13,.,-4,0.27,1.4,.,.,.
CCOC(=O)c1oc2ccc(S(=O)(=O)N3CCOCC3)cc2c1C,-0.21,-64,5,-1.2,4.3*,7344*,1548,i
Nc1nc(CSCc2ccccc2)nc(N2CCOCC2)n1,0.9,4,2,-0.34,4.3*,12172*,1852,+
Cc1ccc(S(=O)(=O)N(CCC#N)CCN2CCCC2)cc1,-0.69,-4,-1,0.76,-0.26,.,.,.
CCOc1cccc(-c2nnc3n2N=C(c2cc(OC)ccc2OC)CS3)c1,-0.095,.,2,0.036,17*,13520*,.,+
CCOc1ncccc1C(=O)OCC(=O)NCCc1ccc(OC)cc1,0.41,.,7,0.83,0.02,.,.,.
C=C(C)CSc1nc(N)c2c(C)c(C)sc2n1,-0.89,.,13,0.45,11*,16788*,1564,+
COc1ccc(-c2noc(CCC(N)=O)n2)cc1OC,2.3,-13,7,0.0055,3.6*,13684*,1704,i
O=C(c1ccco1)N1CCN(C(=O)C2CCCc3c2[nH]c2ccc(Cl)cc32)CC1 (centres undefined),-0.76,.,6,0.23,0.22,.,.,.
CCn1c(-c2ccc3[nH]c(C)c(C)c3c2)n[nH]c1=S,-0.89,.,0,0.86,1.1,.,.,.
Cc1oc(-c2ccc(Cl)cc2)nc1CN1CCC(C(=O)NCCCN2CCOCC2)CC1,-0.035,.,5,1.8,3.6*,6764,1668,i
CN(C)C(=O)N1CCC(C(=O)NCc2ccc(F)cc2Cl)CC1,-0.27,.,0,1.3,3.9*,4732,1512,i
Cc1oc(-c2ccccc2F)nc1CN1CCC(C(=O)NC2CCCCCCC2)CC1,-1.1,14,20,-0.38,-0.86,.,.,.
Cc1ccccc1OCc1nnc(SCC(=O)Nc2ccc(N3CCOCC3)c(Cl)c2)n1C,.,13,.,.,.,.,.,.
CCOc1nc(OCC)nc(N2CCC(C)CC2)n1,0.3,.,-5,-0.81,27*,26964*,1528,+
O=C(c1nc2nc(-c3ccc(Cl)cc3)cc(C(F)(F)F)n2n1)N1CCOCC1,0.51,-81,11,1.3,2.9*,8024*,1772,+
Cc1nc(N2CCOCC2)c2oc3ccccc3c2n1,-0.25,21,2,0.17,4.6*,13356*,1720,+
CCN(Cc1ccncc1)S(=O)(=O)c1ccc(C(C)=O)cc1,-0.52,.,8,-0.11,-0.93,.,.,.
N#Cc1c2n(c3c(=O)n(Cc4ccccc4Cl)cnc13)CCCC2,0.11,.,5,0.27,3.4*,9264*,1636,+
Cc1ccc(-n2c(=O)cc(N3CC(C)CC(C)C3)[nH]c2=O)cc1 (centres undefined),0.5,.,11,-0.0052,3.6*,3236*,1556,i
Cc1cccc(/C=N\NC(=O)c2csnn2)c1,.,2,.,.,.,.,.,.
CCOC(=O)c1oc2ccccc2c1NC(=O)c1cccc(OC)c1OC,-0.041,42,3,0.61,16*,20936*,1800,+
c1ccc(-c2nc3cc(Oc4ccc5oc(-c6ccccn6)nc5c4)ccc3o2)nc1,-0.17,.,18,0.021,-0.61,.,.,.
COc1ccc(-c2csc(NC(C)=O)n2)cc1OC,0.049,14,2,0.5,6.1*,10116*,1664,+
